# Shown are actives, neighbours in structure and some others; about 5.8% of the full set was active somewhere.
# FAK inh – inhibitors of human focal adhesion kinase; Q05397; biochemical FAK kinase activity assay; inhibition, %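 (tested at 7 µM)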; actives 0.84% (n = 97,000); in the data active means inhibition above about 19%
# Cav3 T inh – inhibitors of human Cav3.2 T-type calcium channel; AID 449739; Cav3.2-expressing cells, Fluo-4 calcium fluorescence FDSS; hits give low values; O95180; B-score at 10 µM; actives 4% (n = 100,000);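 active means single-dose well whose peak fluorescence ratio is a statistical outlier from its plate by either plate-standardised score or position-corrected B-score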
# Pyk2 oligo antag – blocks oligomerization of human Pyk2 in cells; actives 0.83% (n = 99,000); z-score (the deposit names both 25 µM and 10 µM); Q293 cells, Pyk2 FERM NanoBiT luminescence; hits give low values;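 active means Z-score of -3 or lower, scaled per plate to the spread of control and sample wells; inactive means z-score above -3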;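 further: negative z-score means lost luminescence so less FERM oligomerization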
# Target sequence (Q14289 whole entry, looked up): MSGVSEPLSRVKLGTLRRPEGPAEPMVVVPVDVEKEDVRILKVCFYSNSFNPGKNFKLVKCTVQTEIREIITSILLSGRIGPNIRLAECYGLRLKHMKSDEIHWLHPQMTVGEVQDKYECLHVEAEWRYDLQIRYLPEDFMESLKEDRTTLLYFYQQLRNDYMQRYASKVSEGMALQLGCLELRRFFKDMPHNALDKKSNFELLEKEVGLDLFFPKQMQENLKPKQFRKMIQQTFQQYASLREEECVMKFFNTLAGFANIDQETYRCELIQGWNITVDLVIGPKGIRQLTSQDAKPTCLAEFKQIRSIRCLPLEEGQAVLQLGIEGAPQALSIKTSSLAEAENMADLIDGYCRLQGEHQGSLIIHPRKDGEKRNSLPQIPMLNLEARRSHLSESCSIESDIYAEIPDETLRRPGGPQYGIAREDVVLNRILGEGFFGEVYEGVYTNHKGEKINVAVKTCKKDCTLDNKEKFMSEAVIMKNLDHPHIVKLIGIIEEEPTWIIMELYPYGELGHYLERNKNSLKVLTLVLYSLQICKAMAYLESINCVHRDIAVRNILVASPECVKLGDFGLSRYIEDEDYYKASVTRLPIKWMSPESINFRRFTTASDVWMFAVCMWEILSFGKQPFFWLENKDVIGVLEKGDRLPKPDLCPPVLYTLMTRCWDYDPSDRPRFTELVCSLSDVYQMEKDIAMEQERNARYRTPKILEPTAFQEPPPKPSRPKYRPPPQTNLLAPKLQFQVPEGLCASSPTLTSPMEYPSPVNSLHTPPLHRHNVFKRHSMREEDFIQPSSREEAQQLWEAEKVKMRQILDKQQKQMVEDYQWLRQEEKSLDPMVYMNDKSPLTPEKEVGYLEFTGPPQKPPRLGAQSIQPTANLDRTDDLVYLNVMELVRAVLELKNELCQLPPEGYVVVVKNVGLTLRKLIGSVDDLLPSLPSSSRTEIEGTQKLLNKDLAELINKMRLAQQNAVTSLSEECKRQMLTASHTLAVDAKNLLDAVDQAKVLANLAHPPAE
# Rev-RRE block – disrupts HIV-1 Rev binding to RRE RNA; P05866; Rev peptide-RRE RNA binding, FRET; inhibition, % at 8 µM; actives 0.79% (n = 97,000); AID 704;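 active means inhibition above the screen-wide mean plus 3 SD, cut at about 35% in these data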
#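 Test system: labelled RRE RNA duplex and labelled Rev peptide. Times: 5 min compound–RNA preincubation, then 15 min with peptide, 25 °C. Doses: single-dose 8 µM. Measured by: FRET, excitation 480 nm, emission 540 nm donor and 671 nm acceptor. Measure: % inhibition of FRET ratio versus controls.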
# PLK1 inh – blocks human PLK1 kinase activity. P53350. recombinant PLK1 kinase, TR-FRET peptide phosphorylation. inhibition, % at 10 µM. actives 0.53% (n = 97,000);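 active means inhibition of 50% or more in the single-concentration screen; inactive means inhibition below 50%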
# Plk1 PBD FP – Plk1 (human) PBD binding inhibition; actives 0.13% (n = 97,000); inhibition, %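 (tested at about 20 µM)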; Plk1 PBD phosphopeptide binding, fluorescence polarization; in the data active means inhibition above about 34%, passing the limit was not always enough
# Hits are given with their value; . = inactive; / = no result given; [ ] = remark or other dose.
SMILES,FAK inh,Cav3 T inh,Pyk2 oligo antag,Rev-RRE block,PLK1 inh,Plk1 PBD FP
O=C1CCCN1CC(O)CS(=O)(=O)c1ccc(Cl)cc1 (stereo unspecified),.,.,.,.,.,.
Cc1ccc2cc(/C=C3\N=C(c4ccccc4)OC3=O)c(N3CCOCC3)nc2c1,.,-6.6,/,39,.,.
COc1ccc(NC(=O)C2CCN(c3nc(C)cc(C)n3)CC2)cc1,.,.,.,.,.,.
O=C1CSC(c2ccccc2F)N1c1cc(Cl)ccc1O (stereo unspecified),.,-3.7,.,.,.,.
O=C(c1cc2c(s1)CCCC2)N1CCN(Cc2ccc3c(c2)OCO3)CC1,.,-3.9,.,.,.,.
Cc1cc2oc(C(=O)N(Cc3ccco3)C3CCS(=O)(=O)C3)cc(=O)c2cc1Cl (stereo unspecified),.,.,.,.,.,.
CC(CCc1ccccc1)NC(=O)CN1CCN(Cc2ccccc2)C1=O (stereo unspecified),.,.,.,.,.,.
C=CCn1c(SCn2nnc3ccccc3c2=O)nc2scc(-c3cccs3)c2c1=O,.,.,.,.,.,.
CC1CCCC(NC(=O)COC(=O)Cc2ccsc2)C1C (stereo unspecified),.,.,.,.,.,.
CC(=O)C1=C(C)NC(SCc2cccc([N+](=O)[O-])c2)=C(C#N)C1c1ccco1 (stereo unspecified),.,/,.,.,.,.
CCCN(CCC)C(=O)CSc1nc2ccccc2c(=O)n1C1CCCC1,.,-5.6,.,.,.,.
Fc1ccccc1N1CCN(Cc2nc(-c3ccccc3)no2)CC1,.,.,.,.,.,.
CC1CC(C)(C)CC2(C1)NC(=O)N(CC(=O)NC1CCCc3ccccc31)C2=O (stereo unspecified),/,/,.,/,/,/
COc1ccc(CN/C(C)=C(/C#N)C(N)=O)cc1OC,.,.,.,.,.,.
Cc1onc(-c2ccccc2)c1C(=O)Nc1nc2c(s1)CCCC2,.,.,-3.4,.,.,.
Cn1c(SCC(=O)NC(=O)NCc2ccco2)nnc1C(F)(F)F,.,/,.,.,.,.
Cc1ccccc1-n1nc2c(c1NC(=O)c1c(-c3ccccc3Cl)noc1C)CSC2,.,-5.93,.,.,.,.
CCN1/C(=C/c2ccc3ccccc3[n+]2CC)C=Cc2ccccc21,.,-5.4,.,.,.,.
CCc1nnc(NC(=O)CSc2nnc(C3CCCCC3)n2-c2cccc(Cl)c2)s1,.,-4.33,.,.,.,.
O=C1CSC(c2cn(-c3ccccc3)nc2-c2ccccc2)N1Cc1ccco1 (stereo unspecified),.,-4.73,.,.,.,.
O=C(NC1CCN(C(=O)Nc2cccc(F)c2)CC1)C1CCCCC1,.,.,.,.,.,.
CC(C)(C)OC(=O)NCCCCCNC(=O)c1[nH]cnc1C(=O)N[C@@H](CCCCNC(=O)OC(C)(C)C)C(=O)OC(C)(C)C,/,-2.66,/,/,/,/
C=CCc1c(C)nc(SC)nc1Nc1ccccc1,.,-4,.,.,.,.
COc1ccc(C(=O)OC(C(=O)c2ccccc2)c2ccccc2)cc1 (stereo unspecified),.,.,.,.,.,.
COCn1c(-c2ccc(OC)cc2)nc2ccccc21,.,.,.,.,.,.
SMILES,FAK inh,Cav3 T inh,Pyk2 oligo antag,Rev-RRE block,PLK1 inh,Plk1 PBD FP
CC1CCCCC12NC(=O)N(CC(=O)NC(=O)Nc1ccc3c(c1)OCCO3)C2=O (stereo unspecified),.,.,-3.65,.,.,.
CC(C)C(CCNC(=O)CC(Cc1ccccc1)c1ccco1)c1ccco1 (stereo unspecified),.,-6.8,.,.,.,.
COc1cc(C=NCC2OCCc3ccccc32)cc(OC)c1 (stereo unspecified),/,/,.,/,/,/
CC1(C)S[C@@H]2C(C(=O)OCc3ccccc3)NC(=O)N2C1C(=O)OCc1ccccc1 (stereo partly specified),/,.,/,/,/,/
CC1=C(C(=O)N2CCOCC2)C(c2ccccc2F)C2=C(CCCC2=O)N1 (stereo unspecified),.,.,.,.,.,.
CCCCNc1c2c3c(cccc3n(C)c1=O)C(=O)c1ccccc1-2,.,-5.2,.,142[fluorescence artefact?],.,.
CCOC(=O)N1CCN(C(=O)CSCC(=O)Nc2nc(-c3cccs3)cs2)CC1,.,.,.,.,.,.
COc1ccc(S(=O)(=O)n2nc(OC(=O)c3c(-c4ccccc4Cl)noc3C)cc2N)cc1,.,-5.4,.,.,.,.
CCCN1C2CCCC1CC(NC(=O)Nc1ccc(C(C)C)cc1)C2 (stereo unspecified),.,-4.9,.,.,.,.
CCCCCCNS(=O)(=O)c1ccc(Cl)s1,.,-6.4,.,.,.,.
Cc1ccc(Cn2cc(SCC(N)=O)c3ccccc32)cc1,/,.,/,/,/,/
CCCOC(=O)c1ccc(NC(=O)CCOc2ccccc2)cc1,.,-4,.,.,.,.
CCOC(=O)C1=C(N)OC2=C(C(=O)CC(C)(C)C2)C1C1CCCCC1 (stereo unspecified),.,-9,.,.,.,.
CC(C)C(=O)NC(=S)Nc1ccc(S(=O)(=O)NC(C)(C)C)cc1,.,.,.,.,.,.
CC(=O)Nc1cc2c(cc1C(C)=O)OCCO2,.,/,.,.,.,.
O=C(Nc1ccc2c(c1)OCCO2)C1CCCN(S(=O)(=O)c2cnc[nH]2)C1 (stereo unspecified),.,.,/,.,.,.
CCCCC(=O)Nc1ccc(C(=O)N2CCC(C(=O)OCC)CC2)cc1,.,.,.,.,.,.
CCSc1nnc(NC(=O)CSc2ncccn2)s1,.,.,.,.,.,.
O=C(Cc1cccs1)N(Cc1cccs1)C1(C(=O)NC2CCCC2)CCCCC1,.,-8.4,-3.4,.,.,.
O=C(c1ccco1)N1CCN(c2ccc(Cl)c(Cl)c2)CC1,.,-4.1,.,.,.,.
Cn1c(=O)c(C(=O)CCl)c(N)n(CC2CC2)c1=O,/,.,/,/,/,/
Cc1ccc(-n2nnnc2SC(C)C(=O)Nc2ccc(Cl)cn2)cc1 (stereo unspecified),/,-4.1,.,/,/,/
CC[n+]1c(/C=C/C=C/N(C(C)=O)c2ccccc2)sc2ccccc21,.,-4.58,.,129.4[fluorescence artefact?],.,.
CCOC(=O)C(=O)/C(=C\N(C)C)c1onc(-c2c(Cl)cccc2Cl)c1C(=O)OC,.,/,.,.,.,.
Cc1cc(C(=O)OCc2nnc(-c3ccccc3)o2)c(C)n1-c1ccccc1,/,.,.,/,/,/
SMILES,FAK inh,Cav3 T inh,Pyk2 oligo antag,Rev-RRE block,PLK1 inh,Plk1 PBD FP
CCCc1nnc(NC(=O)c2ccc(N3C(=O)C4C5C=CC(C5)C4C3=O)cc2)s1 (stereo unspecified),.,.,-3.2,.,.,.
CCCC1=NN2C(=N)/C(=C\c3ccc(SCc4ccco4)o3)C(=O)N=C2S1,.,.,.,36,.,.
CCCCc1ccc(NS(=O)(=O)c2cccs2)cc1,.,-5,.,.,.,.
Cc1ccc(SCCNC(=O)c2ccc(C)c([N+](=O)[O-])c2)cc1,.,-5.62,.,.,.,.
Cc1cccc(NC(=O)CN2C(=O)COc3ccc(Cl)cc32)c1,/,.,.,/,/,/
COc1cc2c(cc1NS(=O)(=O)N1CCCC1)oc1ccccc12,.,-5.58,.,.,.,.

# Compound activity from PubChem.
